For two compounds, Kd results are on record in BindingDB's records for doi:10.1128/AAC.00971-08 (Cnrs-Cpbs/Umr 5236, 2009).

For this assay, the target named is Albumin (Homo sapiens, UniProt P02768). As to the kind of experiment: Binding affinity to first site on human serum albumin by SPR. The method in brief:
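SPR on a BIACORE 3000 at 25°C. HSA was amine-coupled to a CM5 chip at 40 µg/ml in 10 mM acetate, pH 5.2. Drug was injected from 400 µM to 0.1 µM in twofold dilutions in PBS with 5% DMSO at 50 µl/min, with 30 s association and 30 s dissociation. Responses were reference-subtracted, read 10 s into the injection and DMSO-corrected. Dose-response curves gave KD or fraction of sites occupied.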

Sequence of Albumin (P02768 whole entry): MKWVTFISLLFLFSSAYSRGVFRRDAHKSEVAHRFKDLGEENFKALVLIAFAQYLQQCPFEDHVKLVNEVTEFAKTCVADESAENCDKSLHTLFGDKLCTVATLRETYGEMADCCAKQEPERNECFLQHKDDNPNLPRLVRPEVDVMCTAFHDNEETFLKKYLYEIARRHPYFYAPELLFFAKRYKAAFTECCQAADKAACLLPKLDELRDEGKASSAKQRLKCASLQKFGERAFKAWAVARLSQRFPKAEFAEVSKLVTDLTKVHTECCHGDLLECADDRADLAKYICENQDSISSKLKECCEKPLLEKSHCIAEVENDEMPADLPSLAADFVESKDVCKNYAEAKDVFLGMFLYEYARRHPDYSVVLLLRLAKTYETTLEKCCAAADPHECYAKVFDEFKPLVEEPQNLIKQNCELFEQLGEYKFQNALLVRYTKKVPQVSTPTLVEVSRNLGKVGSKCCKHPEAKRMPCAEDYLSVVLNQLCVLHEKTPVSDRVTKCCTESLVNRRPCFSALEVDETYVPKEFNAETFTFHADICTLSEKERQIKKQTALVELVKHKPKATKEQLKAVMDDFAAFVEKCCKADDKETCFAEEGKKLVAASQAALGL

In the case of `CN(C)c1ccc(O)c2c1C[C@H]1C[C@H]3[C@H](N(C)C)C(=O)C(C(N)=O)C(=O)[C@@]3(O)C(=O)C1C2=O` (some centres not stated) [Klinomycin], binding was put at a Kd of 12 µM. Consider `COc1ccc(OC)c(/C=C2\SC(=S)N(C(C(=O)O)c3ccccc3)C2=O)c1` (configuration not stated) [2-[(5Z)-5-[(2,5-dimethoxyphenyl)methylidene]-4-oxo-2-sulfanylidene-3-thiazolidinyl]-2-phenylacetic acid], for which the affinity, expressed as Kd, was 12 µM.
